In ChEMBL document CHEMBL1275315, “Synthesis, antioxidant activities and urease inhibition of some new 1,2,4-triazole and 1,3,4-thiadiazole derivatives” (Eur J Med Chem, 2010):

Columns and labels:
[1] = Antioxidant activity assessed as Superoxide anion radical scavenging activity in cell-free system; type: functional
Procedure, shortened: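 NADH–NBT–PMS system in 0.1 M phosphate buffer, pH 7.4, with sample added from a 1 mM DMSO stock; other reagents made up in buffer. Run at room temperature. Superoxide followed as blue formazan formation at 560 nm.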

[2] = target: Urease (Canavalia ensiformis) (UniProt P07374); assay: (§1) Inhibition of jack bean urease assessed as ammonia production after 15 mins by indophenol method; parameters: inhibition: concentration or dose not given beside the values
Urease (Canavalia ensiformis), sequence (P07374 whole entry, looked up): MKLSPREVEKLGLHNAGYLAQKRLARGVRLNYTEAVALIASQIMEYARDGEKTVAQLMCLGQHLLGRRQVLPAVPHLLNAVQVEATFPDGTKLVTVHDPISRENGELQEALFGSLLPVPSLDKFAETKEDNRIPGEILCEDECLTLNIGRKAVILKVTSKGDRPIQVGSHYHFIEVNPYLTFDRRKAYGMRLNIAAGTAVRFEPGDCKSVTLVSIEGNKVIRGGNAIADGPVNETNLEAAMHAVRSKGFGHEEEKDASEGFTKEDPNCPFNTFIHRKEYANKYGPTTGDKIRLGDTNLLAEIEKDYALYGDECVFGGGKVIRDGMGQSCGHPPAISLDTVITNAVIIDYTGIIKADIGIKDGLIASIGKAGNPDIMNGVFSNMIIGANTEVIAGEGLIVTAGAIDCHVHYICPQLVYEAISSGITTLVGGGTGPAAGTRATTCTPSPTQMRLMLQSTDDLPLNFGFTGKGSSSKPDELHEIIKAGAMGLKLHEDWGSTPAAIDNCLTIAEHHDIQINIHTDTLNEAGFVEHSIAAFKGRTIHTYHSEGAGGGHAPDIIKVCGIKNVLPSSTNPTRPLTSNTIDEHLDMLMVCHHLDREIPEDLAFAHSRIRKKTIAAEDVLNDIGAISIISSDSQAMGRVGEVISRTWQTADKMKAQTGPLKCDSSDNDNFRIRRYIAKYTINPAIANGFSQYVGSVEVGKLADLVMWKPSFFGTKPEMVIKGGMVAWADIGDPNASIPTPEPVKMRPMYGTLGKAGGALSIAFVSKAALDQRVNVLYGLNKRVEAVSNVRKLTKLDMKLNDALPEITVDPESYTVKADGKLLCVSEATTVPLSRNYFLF
Procedure, shortened: (§2)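 Jack bean urease preincubated with test sample at 30 °C for 15 min in buffer containing 100 mM urea, pH 6.8. Ammonia measured by the indophenol method, using phenol reagent (1% w/v phenol, 0.005% w/v sodium nitroprusside) and alkali reagent (0.5% w/v NaOH, 0.1% active chloride NaOCl). Absorbance at 630 nm read after 50 min. Run in triplicate; % inhibition calculated from OD test/OD control; thiourea as standard.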

Urease = Urease (Canavalia ensiformis, UniProt P07374); assay: as §1; procedure, shortened: as §2
Urease, sequence (P07374 whole entry): as the sequence (P07374 whole entry, looked up) above

[3] = system: Radical scavenging activity; assay: Antioxidant activity assessed as DPPH free radical scavenging activity in cell-free system after 30 mins; type: functional
Procedure, shortened: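 Compound dissolved in DMSO and DPPH in ethanol. Decrease in absorbance read at 515 nm after incubation. Percent radical scavenging calculated relative to a DMSO-treated control.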

Work on `Cc1cccc(Nc2nnc(-c3ccc(Cl)cc3)s2)c1C` yielded an IC50 [1] of 139 µM, an inhibition [2] of 52.8% and an IC50 (Urease) of 484 µM.

Work on `Cc1ccc(Nc2nnc(-c3cccc(Cl)c3)s2)c(C)c1` yielded an IC50 [1] of 124 µM and an inhibition [2] of 12.4%.

For `Cc1ccc(-c2n[nH]c(=S)n2-c2c(C)cccc2C)cc1`, the inhibition [2] was 6.8%.

Compound `Cc1ccc(-n2c(-c3cccc(Cl)c3)n[nH]c2=S)c(C)c1` has an inhibition [2] of 53.1% and an IC50 (Urease) of 460 µM.

`Cc1cccc(-n2c(-c3ccccc3)n[nH]c2=S)c1C` showed an inhibition [2] of 93.4% and an IC50 (Urease) of 86 µM.

With `Cc1ccc(-n2c(-c3ccc(Cl)cc3)n[nH]c2=S)c(C)c1` the IC50 [3] was 292 µM, the inhibition [2] was 88.6% and the IC50 (Urease) was 171 µM.

Work on `NC(N)=S` yielded an IC10 [2] of 21 µM.

`Cc1ccc(Nc2nnc(-c3cccc([N+](=O)[O-])c3)s2)c(C)c1` showed an IC50 [1] of 131 µM, an inhibition [2] of 73.4% and an IC50 (Urease) of 398 µM.

`Cc1ccccc1-c1n[nH]c(=S)n1-c1cccc(C)c1C` gave an inhibition [2] of 43.4%.

Work on `Cc1ccc(Nc2nnc(-c3ccc([N+](=O)[O-])cc3)s2)c(C)c1` yielded an IC50 [1] of 94.8 µM and an inhibition [2] of 7.2%.

`Cc1cccc(C)c1-n1c(-c2ccccc2Cl)n[nH]c1=S` gave an inhibition [2] of 48.3%.

`Cc1cccc(-n2c(-c3ccc(Cl)cc3)n[nH]c2=S)c1C` showed an inhibition [2] of 48.3%.

Work on `Cc1cccc(C)c1Nc1nnc(-c2ccc(Cl)cc2)s1` yielded an IC50 [3] of 320 µM, an IC50 [1] of 255 µM and an inhibition [2] of 91.1%. For the same compound, the IC50 (Urease) was 215 µM.

With `Cc1cccc(Nc2nnc(-c3ccccc3)s2)c1C` the inhibition [2] was 56.8% and the IC50 (Urease) was 426 µM.

Compound `Cc1cccc(C)c1-n1c(-c2cccc(Cl)c2)n[nH]c1=S` has an inhibition [2] of 64.8% and an IC50 (Urease) of 357 µM.

For `CCCOC(=O)c1cc(O)c(O)c(O)c1` [PROPYL GALLATE], the IC50 [3] was 30.5 µM and the IC50 [1] was 106 µM.

Work on `Cc1cccc(C)c1-n1c(-c2ccc(Cl)cc2)n[nH]c1=S` yielded an inhibition [2] of 7.5%.

Work on `Cc1ccc(-n2c(-c3cccc([N+](=O)[O-])c3)n[nH]c2=S)c(C)c1` yielded an IC50 [3] of 242 µM, an inhibition [2] of 97% and an IC50 (Urease) of 45.6 µM.

With `Cc1cccc(C)c1Nc1nnc(-c2ccccc2Cl)s1` the inhibition [2] was 82.8% and the IC50 (Urease) was 313 µM.

With `Cc1ccc(-c2nnc(Nc3c(C)cccc3C)s2)cc1` the inhibition [2] was 27.1%.
